# Article PMC7482441 (Pharmacological Research, 2020)
# Legend:
# TNFα = assay: Circulating biomarker, baseline vs 4-week treatment; format: in vivo, human; conditions: 20 DMD patients, Luminex, p-value 0.0009, FDR 0.24
# [1] = test system: CK MM (Creatine Kinase MM isoform); assay: as above; format: in vivo, human; conditions: 20 DMD patients, Electrophoresis, p-value 0.0009, FDR 0.24
# [2] = test system: CK T (Creatine Kinase total); assay: as above; format: in vivo, human; conditions: 20 DMD patients, Electrophoresis, p-value 0.0007, FDR 0.24
# [3] = Population PK / non-compartmental analysis of plasma Rimeporide in DMD boys; format: in vivo, human; conditions: for half-life: male, human, plasma, po
# Summary of the method: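 Sparse plasma sampling: Day 1 pre-dose, 0.5–1, 1–2, 2.5–3.5 and ~6 h post-dose; Day 28 at 0.5–1 and ~6 h. Drug was quantified by a validated LC–MS/MS method. A 3-compartment population model with absorption and first-order elimination was fitted in NONMEM, pooled with healthy-volunteer and heart-failure data.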
# mdx mice = conditions: short and long term studies in mdx mice; cited from earlier work
# healthy male subjects = conditions: earlier Merck KGaA phase I studies; cited from earlier work
# ambulant boys with DMD = assay: Phase Ib safety assessments; format: in vivo, human
# Summary of the method: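 Open-label study in boys aged 6–14 with genetically confirmed DMD, walking ≥75 m and on stable corticosteroids ≥6 months. Dosing was oral, 50–300 mg TID for 4 weeks, in 4 ascending cohorts. Assessments at screening, weeks 1, 2 and 4, and 1–2 weeks post-treatment: physical exam, AEs, supine/standing blood pressure and heart rate, respiratory rate. Also 12-lead ECG with QT, read locally and centrally, plus blood/urine haematology and biochemistry.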
# [4] = Cohort 1 N = 5, 150 to 225 mg daily oral, 4 weeks
# [5] = Cohort 2 N = 5, 300 to 450 mg daily oral, 4 weeks
smiles,measurement,setting,value
[H]/N=C(\N)NC(=O)c1cc(S(C)(=O)=O)c(S(C)(=O)=O)cc1C [Rimeporide],"TNFα: Term (TRT, linear mixed effect model, Day 28 vs Day 0)",TNFα,−0.1726
same,"CK MM: Term (TRT, linear mixed effect model, Day 28 vs Day 0)",[1],−0.3886
same,"CK T: Term (TRT, linear mixed effect model, Day 28 vs Day 0)",[2],−0.3851
same,TAT (time above 500 ng/ml over 24 h),"[3]; Cohort 1, 150 to 225 mg daily oral, Day 1, mean, N 5",6.6 h
same,TAT (time above 500 ng/ml over 24 h),"[3]; Cohort 1, 150 to 225 mg daily oral, Day 28, mean, N 4",8.4 h
same,TAT (time above 500 ng/ml over 24 h),"[3]; Cohort 2, 300 to 450 mg daily oral, Day 1, mean, N 5",17 h
same,TAT (time above 500 ng/ml over 24 h),"[3]; Cohort 2, 300 to 450 mg daily oral, Day 28, mean, N 5",15 h
same,TAT (time above 500 ng/ml over 24 h),"[3]; Cohort 3, 450 to 600 mg daily oral, Day 1, mean, N 5",18 h
same,TAT (time above 500 ng/ml over 24 h),"[3]; Cohort 3, 450 to 600 mg daily oral, Day 28, mean, N 5",16 h
same,TAT (time above 500 ng/ml over 24 h),"[3]; Cohort 4, 600 to 900 mg daily oral, Day 1, mean, N 5",19.0 h
same,TAT (time above 500 ng/ml over 24 h),"[3]; Cohort 4, 600 to 900 mg daily oral, Day 28, mean, N 5",18 h
same,dose linearity of PK,[3]; DMD patients,dose linear
same,accumulation with time,"[3]; DMD patients, repeated dosing 4 weeks",no sign of any accumulation
same,effect of fed condition on AUC24,[3]; fed condition,no impact
same,effect of fed condition on Cmax,[3]; fed condition,decrease
same,exposure in children compared to healthy adults,[3]; in vivo,slightly higher exposure than in adults
same,half-life,"[3]; T1/2, Cohort 3, 450 to 600 mg daily oral, Day 1, mean, N 5",3.9 h
same,half-life,"[3]; T1/2, Cohort 3, 450 to 600 mg daily oral, Day 28, mean, N 5",3.76 h
same,half-life,"[3]; T1/2, Cohort 4, 600 to 900 mg daily oral, Day 1, mean, N 5",3.9 h
same,half-life,"[3]; T1/2, Cohort 4, 600 to 900 mg daily oral, Day 28, mean, N 5",3.75 h
same,time post dose at which Cmax occurred,"[3]; oral immediate release capsules, Days 1 and 28",1 to 2 h
same,effects in skeletal and cardiac muscles,mdx mice,potent anti-inflammatory and anti-fibrotic effects
same,maximum tolerated dose,healthy male subjects,could not be defined
same,12-lead ECGs,ambulant boys with DMD; 4-week treatment,no clinically important changes
same,Abdominal pain upper: patients (events),"ambulant boys with DMD; All patients N = 20, 4 weeks",2 (3 events)
same,Chills: patients (events),"ambulant boys with DMD; All patients N = 20, 4 weeks",1 (2 events)
same,Cough: patients (events),"ambulant boys with DMD; All patients N = 20, 4 weeks",3 (3 events)
same,Dizziness: patients (events),"ambulant boys with DMD; All patients N = 20, 4 weeks",1 (1 event)
same,Ear and labyrinth disorders: patients (events),"ambulant boys with DMD; All patients N = 20, 4 weeks",1 (1 event)
same,Fall: patients (events),"ambulant boys with DMD; All patients N = 20, 4 weeks",1 (1 event)
same,Flushing: patients (events),"ambulant boys with DMD; All patients N = 20, 4 weeks",2 (3 events)
same,Gastrointestinal disorders: patients (events),"ambulant boys with DMD; All patients N = 20, 4 weeks",6 (10 events)
same,General disorders and administration site conditions: patients (events),"ambulant boys with DMD; All patients N = 20, 4 weeks",2 (3 events)
same,Infections and infestations: patients (events),"ambulant boys with DMD; All patients N = 20, 4 weeks",4 (4 events)
same,"Injury, poisoning and procedural complications: patients (events)","ambulant boys with DMD; All patients N = 20, 4 weeks",1 (1 event)
same,Mouth ulceration: patients (events),"ambulant boys with DMD; All patients N = 20, 4 weeks",1 (1 event)
same,Nervous system disorders: patients (events),"ambulant boys with DMD; All patients N = 20, 4 weeks",7 (8 events)
same,Oropharyngeal pain: patients (events),"ambulant boys with DMD; All patients N = 20, 4 weeks",1 (1 event)
same,Presyncope: patients (events),"ambulant boys with DMD; All patients N = 20, 4 weeks",1 (1 event)
same,Pyrexia: patients (events),"ambulant boys with DMD; All patients N = 20, 4 weeks",1 (1 event)
same,"Respiratory, thoracic and mediastinal disorders: patients (events)","ambulant boys with DMD; All patients N = 20, 4 weeks",4 (4 events)
same,Tympanic membrane perforation: patients (events),"ambulant boys with DMD; All patients N = 20, 4 weeks",1 (1 event)
same,Vascular disorders: patients (events),"ambulant boys with DMD; All patients N = 20, 4 weeks",2 (3 events)
same,Vomiting: patients (events),"ambulant boys with DMD; All patients N = 20, 4 weeks",2 (2 events)
same,Abdominal pain upper: patients (events),ambulant boys with DMD; [4],0
same,Any treatment-emergent adverse event: patients (events),ambulant boys with DMD; [4],2 (6 events)
same,Chills: patients (events),ambulant boys with DMD; [4],1 (2 events)
same,Cough: patients (events),ambulant boys with DMD; [4],0
same,Diarrhoea: patients (events),ambulant boys with DMD; [4],0
same,Dizziness: patients (events),ambulant boys with DMD; [4],0
same,Ear and labyrinth disorders: patients (events),ambulant boys with DMD; [4],0
same,Fall: patients (events),ambulant boys with DMD; [4],1 (1 event)
same,Flushing: patients (events),ambulant boys with DMD; [4],0
same,Gastrointestinal disorders: patients (events),ambulant boys with DMD; [4],0
same,General disorders and administration site conditions: patients (events),ambulant boys with DMD; [4],1 (2 events)
same,Headache: patients (events),ambulant boys with DMD; [4],1 (1 event)
same,Infections and infestations: patients (events),ambulant boys with DMD; [4],0
same,"Injury, poisoning and procedural complications: patients (events)",ambulant boys with DMD; [4],1 (1 event)
same,Mouth ulceration: patients (events),ambulant boys with DMD; [4],0
same,Nasopharyngitis: patients (events),ambulant boys with DMD; [4],0
same,Nervous system disorders: patients (events),ambulant boys with DMD; [4],1 (1 event)
same,Oropharyngeal pain: patients (events),ambulant boys with DMD; [4],0
same,Presyncope: patients (events),ambulant boys with DMD; [4],0
same,Pyrexia: patients (events),ambulant boys with DMD; [4],0
same,"Respiratory, thoracic and mediastinal disorders: patients (events)",ambulant boys with DMD; [4],0
same,Tympanic membrane perforation: patients (events),ambulant boys with DMD; [4],0
same,Vascular disorders: patients (events),ambulant boys with DMD; [4],0
same,Vomiting: patients (events),ambulant boys with DMD; [4],0
same,Abdominal pain upper: patients (events),ambulant boys with DMD; [5],0
same,Any treatment-emergent adverse event: patients (events),ambulant boys with DMD; [5],1 (3 events)
same,Chills: patients (events),ambulant boys with DMD; [5],0
same,Cough: patients (events),ambulant boys with DMD; [5],1 (1 event)
